Measured values taken from ChEMBL document CHEMBL3797094, “Turmeric Sesquiterpenoids: Expeditious Resolution, Comparative Bioactivity, and a New Bicyclic Turmeronoid” (J Nat Prod, 2016).
Activity calls are given as the source filed them. No cut-off for these calls is given here.

Tests used:
[1] = Inhibition of TNF alpha-induced NF-kappaB (unknown origin) activation in NIH/3T3-KBF-Luc cells after 6 hrs by luciferase reporter gene assay; type: cell-based; details: Homo sapiens
How it was run: (§1)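 NIH-3T3-KBF-Luc fibroblasts (15 × 10⁴ cells/mL) were kept at 37 °C and 5% CO2 in DMEM with 10% heat-inactivated FBS. Cells were preincubated with the compounds at rising concentrations, then stimulated with TNFα for 6 h. They were PBS-washed and lysed for 15 min at rt in Tris-phosphate pH 7.8 with 1% Triton X-100. Luciferase was read in the supernatant, with TNFα alone set as 100%.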

HaCaT = assay: Cytotoxicity against human HaCaT-ARE-Luc cells assessed as cell viability at 1 to 50 uM after 12 hrs by YOYO-1 staining based fluorescence assay
Homo sapiens [2] = organism: Homo sapiens; assay: Inhibition of TNF alpha-induced NF-kappaB (unknown origin) activation in NIH/3T3-KBF-Luc cells assessed as suppression of p65 phosphorylation at 1 to 50 uM preincubated for 15 mins followed by TNF alpha stimulation for 30 mins by western blot analysis; type: cell-based
How it was run: (§2)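 NIH-3T3-KBF-Luc cells were treated with the compounds for 15 min, then stimulated with TNFα (30 ng/mL) for 30 min. Lysis used Hepes pH 8.0 buffer with 0.5% NP-40 and protease/phosphatase inhibitors (15 min, 4 °C), then 10000g for 10 min. After Bradford assay, 20 μg protein was run on 10% SDS-PAGE and blotted to nitrocellulose. Blocking was 5% milk overnight; phospho-protein detection was by ECL.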

[3] = biological target: T1, Nuclear factor erythroid 2-related factor 2 (Homo sapiens) (UniProt Q16236); assay: Activation of Nrf2 (unknown origin) in HaCaT-ARE-Luc cells at 1 to 50 uM after 6 hrs by luciferase reporter gene assay; type: cell-based
T1 sequence (whole entry): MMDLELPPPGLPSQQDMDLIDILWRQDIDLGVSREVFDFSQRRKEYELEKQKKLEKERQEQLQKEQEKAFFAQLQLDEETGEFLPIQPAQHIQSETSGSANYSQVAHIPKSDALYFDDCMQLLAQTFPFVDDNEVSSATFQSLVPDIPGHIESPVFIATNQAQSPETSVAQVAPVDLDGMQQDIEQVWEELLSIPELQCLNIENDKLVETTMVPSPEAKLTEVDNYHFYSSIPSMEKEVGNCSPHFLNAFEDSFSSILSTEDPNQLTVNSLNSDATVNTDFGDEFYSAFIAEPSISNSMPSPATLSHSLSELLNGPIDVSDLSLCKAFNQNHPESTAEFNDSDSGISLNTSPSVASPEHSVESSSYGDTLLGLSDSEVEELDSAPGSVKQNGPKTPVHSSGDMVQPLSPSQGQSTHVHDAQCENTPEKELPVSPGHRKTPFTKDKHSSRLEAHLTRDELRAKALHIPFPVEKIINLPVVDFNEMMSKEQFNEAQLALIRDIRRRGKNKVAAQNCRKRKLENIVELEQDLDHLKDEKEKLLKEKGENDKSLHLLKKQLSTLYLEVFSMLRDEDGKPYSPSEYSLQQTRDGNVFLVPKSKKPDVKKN
How it was run: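 HaCaT-ARE-Luc cells (15 × 10⁴ cells/mL, DMEM with 10% FBS, 37 °C, 5% CO2) were exposed to the compounds alone at rising concentrations for 6 h. Cells were PBS-washed and lysed in Tris-phosphate pH 7.8 with Triton X-100. Luciferase activity in the cleared lysate is given as fold induction over basal.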

[4] = Cytotoxicity against mouse NIH/3T3-EPO-Luc cells assessed as cell viability at 1 to 50 uM after 12 hrs by YOYO-1 staining based fluorescence assay; details: nih3t3, 12 h
Homo sapiens [5] = organism: Homo sapiens; assay: Inhibition of TNF alpha-induced NF-kappaB (unknown origin) activation in NIH/3T3-KBF-Luc cells assessed as suppression of IKappaB alpha phosphorylation at 1 to 50 uM preincubated for 15 mins followed by TNF alpha stimulation for 30 mins by western blot analysis; type: cell-based; how it was run: as §2
HeLa = assay: Cytotoxicity against human HeLa-STAT3-Luc cells assessed as cell viability at 1 to 50 uM after 12 hrs by YOYO-1 staining based fluorescence assay
[6] = Cytotoxicity against mouse NIH/3T3-KBF-Luc cells assessed as cell viability at 1 to 50 uM after 12 hrs by YOYO-1 staining based fluorescence assay; details: nih3t3, 12 h
[7] = biological target: Hypoxia-inducible factor 1-alpha (Homo sapiens) (UniProt Q16665); assay: Inhibition of DFX induced HIF-1 alpha (unknown origin) activation in NIH/3T3-EPO-Luc cells at 1 to 50 uM after 6 hrs by luciferase reporter gene assay; type: cell-based
How it was run: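 NIH-3T3-EPO-Luc cells (15 × 10⁴ cells/mL, DMEM with 10% FBS, 37 °C) were preincubated with the compounds at rising concentrations, then given DFX (150 μM) for 6 h. Luciferase was measured in the cleared Tris-phosphate/Triton lysate and expressed as fold induction over basal.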

[8] = biological target: Signal transducer and activator of transcription 3 (Homo sapiens) (UniProt P40763); assay: Inhibition of IFN gamma-induced STAT3 (unknown origin) activation in HeLa-STAT3-Luc cells at 1 to 50 uM after 6 hrs by luciferase reporter gene assay; type: cell-based
How it was run: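 HeLa-STAT3-Luc reporter cells (15 × 10⁴ cells/mL, DMEM with 10% FBS, 37 °C, 5% CO2) were preincubated with the compounds at rising concentrations, then stimulated with IFNγ for 6 h. Lysate luciferase is expressed as percent inhibition, with IFNγ-induced activity set as 100%.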

Homo sapiens [9] = organism: Homo sapiens; assay: Activation of NF-kappaB (unknown origin) in NIH/3T3-KBF-Luc cells at 1 to 50 uM coincubated with TNF-alpha after 6 hrs by luciferase reporter gene assay; type: cell-based; how it was run: as §1

Chain of Hypoxia-inducible factor 1-alpha (Homo sapiens) (Q16665 whole entry, looked up): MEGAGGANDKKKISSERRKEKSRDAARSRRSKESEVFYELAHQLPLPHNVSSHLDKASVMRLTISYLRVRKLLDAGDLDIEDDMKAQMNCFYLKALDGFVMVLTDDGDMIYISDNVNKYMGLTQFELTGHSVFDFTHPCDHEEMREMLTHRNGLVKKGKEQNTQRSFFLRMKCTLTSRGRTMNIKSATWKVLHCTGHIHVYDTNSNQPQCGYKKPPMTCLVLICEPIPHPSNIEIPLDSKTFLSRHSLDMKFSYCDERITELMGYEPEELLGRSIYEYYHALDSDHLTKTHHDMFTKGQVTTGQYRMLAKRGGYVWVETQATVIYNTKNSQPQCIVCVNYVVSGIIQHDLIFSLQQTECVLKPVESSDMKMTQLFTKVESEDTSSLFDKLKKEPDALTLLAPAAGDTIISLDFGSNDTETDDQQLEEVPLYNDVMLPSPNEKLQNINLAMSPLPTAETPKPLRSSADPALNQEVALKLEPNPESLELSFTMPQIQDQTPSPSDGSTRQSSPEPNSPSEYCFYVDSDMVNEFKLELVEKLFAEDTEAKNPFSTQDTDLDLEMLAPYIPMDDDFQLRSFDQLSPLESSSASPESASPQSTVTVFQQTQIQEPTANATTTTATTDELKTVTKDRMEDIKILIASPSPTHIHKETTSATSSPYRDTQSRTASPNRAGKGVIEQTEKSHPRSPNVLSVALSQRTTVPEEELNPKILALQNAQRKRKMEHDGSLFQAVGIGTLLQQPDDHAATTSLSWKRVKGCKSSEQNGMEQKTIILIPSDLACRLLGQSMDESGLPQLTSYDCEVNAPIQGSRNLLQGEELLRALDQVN
Chain of Signal transducer and activator of transcription 3 (Homo sapiens) (P40763 whole entry): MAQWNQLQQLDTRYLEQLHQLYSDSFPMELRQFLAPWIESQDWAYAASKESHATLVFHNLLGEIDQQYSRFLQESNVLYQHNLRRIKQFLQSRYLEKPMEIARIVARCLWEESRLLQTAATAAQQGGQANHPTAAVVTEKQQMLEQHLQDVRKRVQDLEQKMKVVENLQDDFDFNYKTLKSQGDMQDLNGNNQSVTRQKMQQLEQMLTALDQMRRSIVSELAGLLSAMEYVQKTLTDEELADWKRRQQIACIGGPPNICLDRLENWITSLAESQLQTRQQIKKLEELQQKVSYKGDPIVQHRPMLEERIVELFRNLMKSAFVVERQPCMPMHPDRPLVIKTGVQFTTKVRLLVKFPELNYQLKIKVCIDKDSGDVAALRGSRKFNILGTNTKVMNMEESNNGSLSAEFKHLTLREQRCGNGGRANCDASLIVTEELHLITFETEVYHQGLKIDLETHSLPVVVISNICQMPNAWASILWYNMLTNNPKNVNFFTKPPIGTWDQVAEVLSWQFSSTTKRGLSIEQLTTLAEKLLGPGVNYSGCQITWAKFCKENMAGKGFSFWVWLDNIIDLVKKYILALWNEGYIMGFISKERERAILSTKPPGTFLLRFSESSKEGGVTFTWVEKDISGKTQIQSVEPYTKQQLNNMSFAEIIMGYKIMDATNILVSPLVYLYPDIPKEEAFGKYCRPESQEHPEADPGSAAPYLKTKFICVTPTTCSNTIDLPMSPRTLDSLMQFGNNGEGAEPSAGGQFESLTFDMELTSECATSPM

IC50 [1] | Activity [3] | inhibition [7] | Activity [8] | SMILES | Activity (HaCaT) | inhibition (Homo sapiens [2]) | Activity [4] | inhibition (Homo sapiens [5]) | Activity (HeLa) | Activity [6] | Activity (Homo sapiens [9])
22.7 µM | inactive | inactive |  | CC(C)=CC(=O)C[C@H](C)c1ccc(C)cc1 | Non-toxic | Active | Non-toxic | Active | Non-toxic | Non-toxic | 
 | Active | inactive | inactive | C=C1C=C[C@H]([C@@H](C)CC(=O)C=C(C)C)CC1 |  |  |  |  |  |  | Active
